How the values were obtained:
Format in all cases: cell-based
[1] = target: T1, Aryl hydrocarbon receptor (AhR) ligand-binding domain (Mus musculus, UniProt P30561); experiment: Induction of mouse AhR LBD transcriptional activity in mouse hepa1 cells transfected with AhR response element co expressed with XRE after 6 hrs by luciferase reporter gene assay relative to control; settings: read-out: FC
T1 sequence (P30561 whole entry): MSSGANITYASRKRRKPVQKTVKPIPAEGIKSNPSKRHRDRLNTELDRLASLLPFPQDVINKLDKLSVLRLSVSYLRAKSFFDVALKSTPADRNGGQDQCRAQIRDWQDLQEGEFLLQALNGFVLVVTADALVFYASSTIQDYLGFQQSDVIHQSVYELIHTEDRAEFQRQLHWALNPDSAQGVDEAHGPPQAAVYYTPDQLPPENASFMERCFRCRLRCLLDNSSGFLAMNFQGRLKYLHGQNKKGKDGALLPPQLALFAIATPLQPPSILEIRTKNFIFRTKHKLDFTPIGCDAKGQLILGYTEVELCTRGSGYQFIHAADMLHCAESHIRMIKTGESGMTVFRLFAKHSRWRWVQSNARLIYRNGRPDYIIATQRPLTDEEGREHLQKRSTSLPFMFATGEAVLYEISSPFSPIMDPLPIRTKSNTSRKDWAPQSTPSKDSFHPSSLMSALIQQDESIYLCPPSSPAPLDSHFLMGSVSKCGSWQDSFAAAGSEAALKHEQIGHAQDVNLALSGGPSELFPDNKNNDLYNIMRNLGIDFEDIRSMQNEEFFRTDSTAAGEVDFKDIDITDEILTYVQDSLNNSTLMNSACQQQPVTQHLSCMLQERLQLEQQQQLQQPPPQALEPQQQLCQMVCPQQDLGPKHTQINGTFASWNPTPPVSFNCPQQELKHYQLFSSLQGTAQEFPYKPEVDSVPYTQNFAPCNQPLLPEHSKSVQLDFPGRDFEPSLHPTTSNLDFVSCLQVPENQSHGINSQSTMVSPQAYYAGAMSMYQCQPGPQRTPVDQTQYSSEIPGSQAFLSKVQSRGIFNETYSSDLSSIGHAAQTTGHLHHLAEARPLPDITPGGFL
Procedure, shortened: (§1)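 Mouse Hepa1 cells carrying an AhRE/XRE-luciferase reporter, grown in DMEM/10% FBS with penicillin/streptomycin under 5% CO2. Test agents from DMSO stocks, final 20 µM, were applied for 6 h and reporter activity then measured. Fold activation was graded: ≥8 very strong, >4 strong, […].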

[2] = target: T2, Aryl hydrocarbon receptor (Mus musculus, UniProt P30561); experiment: Induction of nuclear translocation of AhR from cytosol in mouse Hepa1 cells at 20 uM after 60 mins using DAPI staining by microscopic analysis; settings: hepa1, 1 h
T2 sequence (P30561 whole entry): T1 sequence (P30561 whole entry)
Procedure, shortened: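 Hepa1 cells given test agents for 60 min, then fixed. They were immunostained for AhR with FITC-labelled secondary antibody and counterstained with DAPI for nuclei. AhR nuclear localization was imaged by fluorescence microscopy.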

[3] = target: T2, Aryl hydrocarbon receptor; experiment: Effect on AhR-mediated CYP1A1 activation in mouse Hepa1c1c12 cells at 20 uM after 18 hrs by Western blot analysis; settings: in the assay text read “semi-quantitative RT-PCR analysis” for “Western blot analysis”
Procedure, shortened: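 Pair of Hepa1c1c7-derived lines: C12 (much reduced AhR) and C12 re-expressing WT AhR. Cells in DMEM/10% FBS with antibiotics under 5% CO2 were given 20 µM for 18 h, vehicle 0.1% DMSO, TCDD 1 nM as reference. Target genes (CYP1A1, NADPH-QO) assessed by semi-quantitative RT-PCR with GAPDH control. AhR shown by blot of 30 µg whole-cell lysate.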

[4] = target: T2, Aryl hydrocarbon receptor; experiment: Induction of mouse AhR LBD transcriptional activity in mouse hepa1 cells transfected with AhR response element co expressed with XRE at 20 uM after 6 hrs by luciferase reporter gene assay in presence of 6-hydroxy-7-methoxyflavone; procedure, shortened: as §1

| SMILES | fold induction at 6 h [1] | Activity [2] | Activity [3] | Activity [4] |
| --- | --- | --- | --- | --- |
| O=c1cc(-c2ccccc2O)oc2c(O)c(O)ccc12 | 2.8 | – | – | – |
| Cc1ccc2oc(-c3ccccc3)c(O)c(=O)c2c1 | 2.5 | – | – | – |
| COc1ccc2c(=O)c(-c3ccccc3)coc2c1 | 2.7 | – | – | – |
| O=C1CC(c2ccccc2)Oc2cc(O)cc(O)c21 (single isomer, unassigned) [PINOCEMBRIN] | 8 | Active | Active | – |
| Clc1cc2c(cc1Cl)Oc1cc(Cl)c(Cl)cc1O2 [2,3,7,8-TETRACHLORODIBENZO-P-DIOXIN] | 21 | – | – | – |
| Cc1ccc2oc(-c3ccccc3)cc(=O)c2c1 [6-METHYLFLAVONE] | 4.8 | – | – | – |
| COc1cc(O)c2c(=O)cc(-c3ccccc3)oc2c1 [TECHTOCHRYSIN] | 11.3 | Active | Active | Not Active |

From ChEMBL document CHEMBL1153528, “Modeling of the aryl hydrocarbon receptor (AhR) ligand binding domain and its utility in virtual ligand screening to predict new AhR ligands” (J Med Chem, 2009)
